inhibition, viability and IC50 data for 19 molecules are collected here from ChEMBL document CHEMBL3352056, “Inhibition of prostaglandin E(2) production by synthetic minor prenylated chalcones and flavonoids: synthesis, biological activity, crystal structure, and in silico evaluation” (Bioorg Med Chem Lett, 2014).

The structures appear in SMILES notation. Calls of active or inactive are those of the source. The rule behind the calls is not given here.

In data set [1] the test system is RAW264.7. Put plainly: Inhibition of IFN-gamma/LPS-induced PGE2 production in mouse RAW264.7 cells at 50 uM after 17 to 20 hrs by EIA method. The data set is classed as functional. Summed up: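 In RAW 264.7 cells seeded at 4 × 10⁵/well and attached for 2 h at 37 °C, compound was added with LPS, using 0.1% final DMSO as vehicle. Incubation ran 17–20 h at 37 °C, 5% CO₂. Supernatant PGE₂ was quantified by EIA from a standard curve and expressed as percent inhibition at a single test concentration.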

Data set [2] in a line: Cytotoxicity against mouse RAW264.7 cells assessed as cell viability by MTT assay. The data set is classed as cell-based. More on the design: concentration or dose not given beside the values. The conditions noted are these: read-out: Activity. The procedure, abridged:
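After the 17–20 h LPS co-treatment of RAW 264.7 cells (0.1% DMSO vehicle), the supernatant was removed and MTT (0.05 mg/mL) was added. Cells were held at 37 °C for 4 h. Formazan was dissolved in 100% DMSO and absorbance was read at 570 nm. Results are given as % viability. Culture viability before use was >95% by trypan blue.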

For data set [3], the system named is RAW264.7. Put plainly: Inhibition of IFN-gamma/LPS-induced PGE2 production in mouse RAW264.7 cells after 17 to 20 hrs by EIA method. It counts as functional, cell-based. The procedure, abridged:
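RAW 264.7 cells (4 × 10⁵/well) attached for 2 h at 37 °C, 5% CO₂. They were then co-incubated with LPS and compound in DMSO (0.1% final) for 17–20 h. Supernatant PGE₂ was measured by EIA against a standard curve. Dose-response testing spanned 0.78 to 50; group differences were tested by one-way ANOVA with Dunnett's test.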

The test system of data set [4] is RAW264.7. Kind of data set: Inhibition of IFN-gamma/LPS-induced nitric oxide production in mouse RAW264.7 cells by Griess assay. It counts as functional, cell-based.

With `COc1cc2c(cc1CC=C(C)C)C(=O)/C(=C/c1ccc(OC)c(OC)c1)O2`, testing at 50 µM in the data set with RAW264.7 [1] gave an inhibition of 83%. In data set [2], the viability is over 100%.

As to `CS(=O)(=O)Nc1ccc([N+](=O)[O-])cc1OC1CCCCC1` [NS-398], in the data set with RAW264.7 [1], the inhibition at 50 µM is 97%. For the same molecule, inhibition in the data set on RAW264.7 [3] was half-maximal at 0.1 µM (IC50). For the same molecule, in data set [2], the viability was over 100%.

Consider `COc1cc2c(cc1CC=C(C)C)C(=O)/C(=C/c1ccc(C)cc1)O2`, for which, in the data set with RAW264.7 [1], the inhibition result is “inactive”. Further, the viability in data set [2] is over 100%.

On to `COc1ccc(C(=O)/C=C/c2ccc(C)cc2)c(O)c1`, for which the inhibition result in the data set on RAW264.7 [1] is “inactive”. Moreover, in data set [2], the viability was determined as 97%.

As to `COc1cc(O)c(C(=O)/C=C/c2ccc(OC)c(OC)c2)cc1CC=C(C)C`, the inhibition at 50 µM in the data set with RAW264.7 [1] worked out at 90%. In addition, the IC50 with RAW264.7 [3] was 2.1 µM; in the data set on RAW264.7 [4], 13.8 µM. Besides, in data set [2], the viability was over 100%.

`COc1cc(O)c(C(=O)/C=C/c2ccc(-c3ccc(F)cc3)cc2)cc1CC=C(C)C` had an inhibition at 50 µM with RAW264.7 [1] of 63%. In addition, the viability in data set [2] is over 100%.

As for `COc1cc(O)c(C(=O)/C=C/c2cccc(-c3ccc(F)cc3)c2)cc1CC=C(C)C`, the inhibition result in the data set on RAW264.7 [1] was “inactive”. Also, in data set [2], the viability was over 100%.

`COc1cc(O)c(C(=O)/C=C/c2ccc(Br)cc2)cc1CC=C(C)C` showed an inhibition at 50 µM in the data set on RAW264.7 [1] of 70%. Moreover, in data set [2], the viability was over 100%.

Regarding `COc1ccc(C(=O)/C=C/c2ccc(OC)c(OC)c2)c(O)c1`, 50 µM produced 75% inhibition in the data set with RAW264.7 [1]. In addition, in data set [2], the viability was over 100%.

Molecule `COc1ccc2c(=O)c(OCC=C(C)C)c(-c3ccc(C)cc3)oc2c1` registered an inhibition at 50 µM with RAW264.7 [1] of 41%. Also, the viability in data set [2] was over 100%.

The molecule `COc1ccc2c(c1)O/C(=C\c1ccc(C)cc1)C2=O` returned an inhibition at 50 µM in the data set with RAW264.7 [1] of 78%. In data set [2], the viability was over 100%.

Take `COc1ccc2c(c1)O/C(=C\c1ccc(OC)c(OC)c1)C2=O`: in the data set on RAW264.7 [1], the inhibition at 50 µM turned out to be 76%. In data set [2], the viability was over 100%.

`CC(C)=CCOc1ccc(/C=C2\Oc3ccccc3C2=O)cc1` gave an inhibition at 50 µM in the data set with RAW264.7 [1] of 77%. The viability in data set [2] is over 100%.

For the molecule `COc1ccc2c(=O)c(O)c(-c3ccc(OC)c(OC)c3)oc2c1`, the inhibition at 50 µM with RAW264.7 [1] came to 80%. In data set [2], the viability worked out at 82%.

Turning to `COc1ccc2c(=O)c(O)c(-c3ccc(C)cc3)oc2c1`, the inhibition at 50 µM in the data set with RAW264.7 [1] was 70%. The viability in data set [2] was found to be 78%.

In the data set on RAW264.7 [1], `COc1cc(O)c(C(=O)/C=C/c2ccc(C)cc2)cc1CC=C(C)C` came in with an inhibition at 50 µM of 64%. Moreover, in data set [2], the viability is over 100%.

The molecule `CC(C)=CCOc1ccc2c(c1)O/C(=C\c1ccc(C)cc1)C2=O` came in with an inhibition at 50 µM in the data set with RAW264.7 [1] of 43%. Moreover, the viability in data set [2] is over 100%.

Consider `COc1ccc2c(=O)c(OCC=C(C)C)c(-c3ccc(OC)c(OC)c3)oc2c1`, for which, in the data set on RAW264.7 [1], the inhibition at 50 µM stood at 58%. Further, the viability in data set [2] is over 100%.

In the case of `COc1cc(O)c(C(=O)/C=C/c2ccc(O)c(O)c2)cc1CC=C(C)C`, in the data set on RAW264.7 [1], the inhibition at 50 µM was found to be 61%. For the same molecule, the viability in data set [2] is over 100%.
